Legend:
[1] = biological target: T1, Alpha-1D adrenergic receptor (Homo sapiens, UniProt P25100); assay: Displacement of [3H]prazosin from human alpha-1D adrenoreceptor expressed in CHO cells after 30 mins; assay type: cell-based
T1 sequence (P25100 whole entry): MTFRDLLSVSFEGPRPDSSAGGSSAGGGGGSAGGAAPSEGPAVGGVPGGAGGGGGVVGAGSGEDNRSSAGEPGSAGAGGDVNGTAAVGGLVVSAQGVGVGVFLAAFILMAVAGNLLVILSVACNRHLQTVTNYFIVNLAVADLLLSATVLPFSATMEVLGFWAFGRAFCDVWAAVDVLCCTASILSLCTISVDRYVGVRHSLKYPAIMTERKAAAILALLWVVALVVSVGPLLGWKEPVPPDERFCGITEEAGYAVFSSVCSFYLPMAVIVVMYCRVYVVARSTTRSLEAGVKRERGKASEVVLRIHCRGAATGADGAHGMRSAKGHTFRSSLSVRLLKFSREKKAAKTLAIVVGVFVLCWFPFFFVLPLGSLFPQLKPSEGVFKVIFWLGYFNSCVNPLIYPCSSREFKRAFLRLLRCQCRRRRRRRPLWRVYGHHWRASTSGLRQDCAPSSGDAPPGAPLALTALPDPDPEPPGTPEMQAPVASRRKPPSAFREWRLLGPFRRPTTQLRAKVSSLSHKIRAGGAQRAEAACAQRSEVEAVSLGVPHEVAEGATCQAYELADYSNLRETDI
Outline: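 Membranes from CHO cells expressing each α₁-AR subtype, incubated 30 min at 25 °C in 50 mM Tris HCl pH 7.7 with 10 μM pargyline and 0.1% ascorbic acid, plus 0.5 nM [³H]prazosin and varying test compound concentrations. Nonspecific binding was defined with 1 μM prazosin.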

Rattus norvegicus [2] = species on record: Rattus norvegicus; assay: Selectivity ratio of Ki for alpha-1D adrenoreceptor in Sprague-Dawley rat thoracic aorta to Ki for alpha-1A adrenoreceptor in Sprague-Dawley rat prostatic vas deferens; assay type: tissue-based
Rattus norvegicus [3] = species on record: Rattus norvegicus; assay: Selectivity ratio of Ki for alpha-1D adrenoreceptor in Sprague-Dawley rat thoracic aorta to Ki for alpha-1B adrenoreceptor in Sprague-Dawley rat spleen; assay type: tissue-based
Rattus norvegicus [4] = species on record: Rattus norvegicus; assay: Selectivity ratio of Ki for alpha-1D adrenoreceptor in Sprague-Dawley rat thoracic aorta to Ki for alpha-1A adrenoreceptor in Sprague-Dawley rat prostate; assay type: tissue-based

| Structure (SMILES) | Ki [1] | Ratio Ki (Rattus norvegicus [2]) | Ratio Ki (Rattus norvegicus [3]) | Ratio Ki (Rattus norvegicus [4]) |
| --- | --- | --- | --- | --- |
| COc1ccc2ccoc2c1OCCNC[C@H]1COc2ccccc2O1.Cl | 1.91 nM | 6 | 2 | – |
| COc1ccc2c(c1OCCNC[C@H]1COc3ccccc3O1)OCC2.Cl | 2.24 nM | 129 | 12 | 50 |
| COc1ccc2c(c1OCCNC[C@H]1COc3ccccc3O1)NCC2.Cl.Cl | 12.9 nM | – | – | – |
| COc1ccc2cc[nH]c2c1OCCNC[C@H]1COc2ccccc2O1 | 631 nM | – | – | – |
